According to ChEMBL document CHEMBL4834429, “Discovery of Nanomolar Melanocortin-3 Receptor (MC3R)-Selective Small Molecule Pyrrolidine Bis-Cyclic Guanidine Agonist Compounds Via a High-Throughput "Unbiased" Screening Campaign” (J Med Chem, 2021):

Assays:
Format in all cases: functional, cell-based
[1] = target: Melanocortin receptor 4 (Mus musculus) (UniProt P56450); assay: Agonist activity at mouse melanocortin receptor 4 expressed in HEK293 cells assessed as stimulation of intracellular cAMP accumulation at 10 uM incubated for 24 hrs by beta-galactosidase reporter gene assay relative to control
Outline: (§1)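 After lysis, ONPG hydrolysis was read at 405 nm and normalized to Bradford protein and maximal NDP-MSH response. Duplicates, ≥3 independent experiments; 100 μM dropped from fits where toxic.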

Melanocortin receptor 5 = Melanocortin receptor 5 (Mus musculus, UniProt P41149); assay: Agonist activity at mouse melanocortin receptor 5 expressed in HEK293 cells assessed as stimulation of intracellular cAMP accumulation incubated for 24 hrs by beta-galactosidase reporter gene assay
[2] = target: Melanocyte-stimulating hormone receptor (Mus musculus) (UniProt Q01727); assay: Agonist activity at mouse melanocortin receptor 1 expressed in HEK293 cells assessed as stimulation of intracellular cAMP accumulation at 10 uM incubated for 24 hrs by beta-galactosidase reporter gene assay relative to control; outline: as §1
[3] = target: Melanocortin receptor 3 (Mus musculus) (UniProt P33033); assay: Agonist activity at mouse melanocortin receptor 3 expressed in HEK293 cells assessed as stimulation of intracellular cAMP accumulation at 10 uM incubated for 24 hrs by beta-galactosidase reporter gene assay relative to control; outline: as §1
[4] = target: Melanocyte-stimulating hormone receptor (Mus musculus, UniProt Q01727); assay: Agonist activity at mouse melanocortin receptor 1 expressed in HEK293 cells assessed as stimulation of intracellular cAMP accumulation incubated for 24 hrs by beta-galactosidase reporter gene assay
Melanocortin receptor 4 [5] = target: T1, Melanocortin receptor 4 (Mus musculus, UniProt P56450); assay: Agonist activity at mouse melanocortin receptor 4 expressed in HEK293 cells assessed as stimulation of intracellular cAMP accumulation incubated for 24 hrs by beta-galactosidase reporter gene assay; outline: as §1
Melanocortin receptor 3 = Melanocortin receptor 3 (Mus musculus, UniProt P33033); assay: Agonist activity at mouse melanocortin receptor 3 expressed in HEK293 cells assessed as stimulation of intracellular cAMP accumulation incubated for 24 hrs by beta-galactosidase reporter gene assay
Melanocortin receptor 4 [6] = target: T1, Melanocortin receptor 4; assay: Antagonist activity at mouse melanocortin receptor 4 expressed in HEK293 cells assessed as inhibition of NDP-MSH-induced intracellular cAMP accumulation incubated for 24 hrs by beta-galactosidase reporter gene assay; details: read-out: pA2 (converted)

Melanocyte-stimulating hormone receptor (Mus musculus), sequence (Q01727 whole entry, looked up): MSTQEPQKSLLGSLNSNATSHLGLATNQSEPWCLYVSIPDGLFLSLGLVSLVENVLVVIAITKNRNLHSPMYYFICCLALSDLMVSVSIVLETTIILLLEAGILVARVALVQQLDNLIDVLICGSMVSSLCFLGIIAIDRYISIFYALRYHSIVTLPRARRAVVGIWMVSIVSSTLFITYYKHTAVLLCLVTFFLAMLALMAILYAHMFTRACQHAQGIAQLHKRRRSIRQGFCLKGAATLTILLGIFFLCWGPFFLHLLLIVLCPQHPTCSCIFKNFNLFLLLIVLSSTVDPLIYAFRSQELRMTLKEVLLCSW
Melanocyte-stimulating hormone receptor, sequence (Q01727 whole entry): as the sequence (Q01727 whole entry, looked up) above
Melanocortin receptor 4 (Mus musculus), sequence (P56450 whole entry): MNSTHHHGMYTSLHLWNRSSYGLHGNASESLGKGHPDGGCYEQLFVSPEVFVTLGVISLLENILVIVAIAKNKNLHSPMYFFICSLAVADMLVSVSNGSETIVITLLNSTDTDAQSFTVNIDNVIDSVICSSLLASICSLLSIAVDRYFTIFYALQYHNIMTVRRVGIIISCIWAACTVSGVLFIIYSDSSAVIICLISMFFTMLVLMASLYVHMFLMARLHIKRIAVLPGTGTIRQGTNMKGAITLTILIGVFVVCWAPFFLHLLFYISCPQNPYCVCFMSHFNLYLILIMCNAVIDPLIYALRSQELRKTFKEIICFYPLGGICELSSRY
T1 sequence (P56450 whole entry): as above
Melanocortin receptor 3, sequence (P33033 whole entry): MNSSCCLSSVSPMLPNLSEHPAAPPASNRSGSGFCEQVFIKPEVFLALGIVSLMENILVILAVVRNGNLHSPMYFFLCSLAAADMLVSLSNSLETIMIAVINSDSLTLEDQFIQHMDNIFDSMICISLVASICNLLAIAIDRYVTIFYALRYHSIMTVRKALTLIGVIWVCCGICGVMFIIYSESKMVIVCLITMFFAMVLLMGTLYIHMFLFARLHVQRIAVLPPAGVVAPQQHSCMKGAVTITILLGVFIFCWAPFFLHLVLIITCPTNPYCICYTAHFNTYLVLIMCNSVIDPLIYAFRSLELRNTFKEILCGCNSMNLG
Melanocortin receptor 3 (Mus musculus), sequence (P33033 whole entry): as above
Melanocortin receptor 5, sequence (P41149 whole entry): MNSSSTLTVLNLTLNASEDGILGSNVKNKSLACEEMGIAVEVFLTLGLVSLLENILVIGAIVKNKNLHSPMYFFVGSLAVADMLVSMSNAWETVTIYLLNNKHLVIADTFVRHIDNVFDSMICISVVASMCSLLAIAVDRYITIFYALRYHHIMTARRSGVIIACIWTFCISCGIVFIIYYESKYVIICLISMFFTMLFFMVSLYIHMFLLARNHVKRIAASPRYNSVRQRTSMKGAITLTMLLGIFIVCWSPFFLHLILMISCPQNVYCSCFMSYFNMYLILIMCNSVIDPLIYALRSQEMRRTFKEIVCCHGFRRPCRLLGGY

SMILES	Emax ([1]; filed as agonist) [%]	EC50 (Melanocortin receptor 5) [µM]	Emax ([3]; filed as agonist) [%]	EC50 [4] [µM]	EC50 (Melanocortin receptor 3) [µM]	also measured
CC(C)CCCN1C(=N)N([C@H](Cc2ccccc2)CN2CCC[C@H]2CN2C(=N)NC[C@H]2CC(C)C)C[C@H]1C(C)C	10	1.26	–	–	–	–
CCC[C@@H]1CN([C@H](Cc2ccccc2)CN2CCC[C@H]2CN2C(=N)NC[C@H]2CC(C)C)C(=N)N1CC1CCC(C(C)(C)C)CC1 (stereo not given in full)	–	0.48	73	–	–	Emax [2]: 38%; Emax [1]: 28%
CC(C)C[C@@H]1CNC(=N)N1C[C@@H]1CCCN1C[C@@H](Cc1ccccc1)N1C[C@@H](C(C)C)N(CC23CC4CC(CC(C4)C2)C3)C1=N	–	0.44	67	15.5	–	EC50 (Melanocortin receptor 4 [5]): 8.2 µM
CC(C)C[C@@H]1CNC(=N)N1C[C@@H]1CCCN1C[C@@H](Cc1ccccc1)N1C[C@@H](C(C)C)N(CC2CCC(C(C)(C)C)CC2)C1=N (stereo not given in full)	–	0.56	62	6.8	–	–
CC(C)C[C@@H]1CNC(=N)N1C[C@@H]1CCCN1C[C@@H](Cc1ccccc1)N1C[C@@H]([C@@H](C)O)N(CC23CC4CC(CC(C4)C2)C3)C1=N	58	0.81	–	–	0.36	Emax ([2]; filed as agonist): 41%; Kb (Melanocortin receptor 4 [6]): 1.58 µM
CC(C)C[C@@H]1CNC(=N)N1C[C@@H]1CCCN1C[C@@H](CC1CCCCC1)N1C[C@@H]([C@@H](C)O)N(CC23CC4CC(CC(C4)C2)C3)C1=N	55	0.34	–	0.33	0.24	EC50 (Melanocortin receptor 4 [5]): 0.65 µM
CC(C)[C@@H]1CNC(=N)N1C[C@@H]1CCCN1C[C@@H](Cc1ccccc1)N1C[C@@H]([C@@H](C)O)N(CC2CCC(C(C)(C)C)CC2)C1=N (stereo not given in full)	–	0.49	–	0.6	0.42	Kb (Melanocortin receptor 4 [6]): 0.316 µM
O=C(N[C@@H](Cc1ccc(Cl)cc1)C(=O)N1CCC(Cn2cncn2)(C2CCCCC2)CC1)[C@H]1Cc2ccccc2CN1	–	–	–	–	–	EC50 (Melanocortin receptor 4 [5]): 0.0009 µM
CC(C)C[C@@H]1CNC(=N)N1C[C@@H]1CCCN1C[C@@H](CC1CCCCC1)N1C[C@@H]([C@@H](C)O)N(CC2CCC(C(C)(C)C)CC2)C1=N (stereo not given in full)	45	0.14	–	0.3	0.21	EC50 (Melanocortin receptor 4 [5]): 0.27 µM
CC(C)C[C@@H]1CNC(=N)N1C[C@@H]1CCCN1C[C@@H](Cc1ccccc1)N1C[C@@H]([C@@H](C)O)N(CC2CCC(C(C)(C)C)CC2)C1=N (stereo not given in full)	–	0.53	–	–	0.31	Emax ([2]; filed as agonist): 58%
CCC[C@@H]1CN([C@H](Cc2ccccc2)CN2CCC[C@H]2CN2C(=N)NC[C@H]2C(C)C)C(=N)N1CC1CCC(C(C)(C)C)CC1 (stereo not given in full)	–	0.94	–	2.3	6.2	Emax [1]: 27%
CC(C)C[C@@H]1CNC(=N)N1C[C@@H]1CCCN1C[C@@H](CC1CCCCC1)N1C[C@@H](C(C)C)N(CC2CCC(C(C)(C)C)CC2)C1=N (stereo not given in full)	–	0.56	69	–	–	Emax ([2]; filed as agonist): 54%; Kb (Melanocortin receptor 4 [6]): 3.16 µM
CCC[C@@H]1CN([C@H](Cc2ccccc2)CN2CCC[C@H]2CN2C(=N)NC[C@H]2CC(C)C)C(=N)N1CC12CC3CC(CC(C3)C1)C2	–	0.61	74	7	–	EC50 (Melanocortin receptor 4 [5]): 1.33 µM
CCC[C@@H]1CN([C@H](CC2CCCCC2)CN2CCC[C@H]2CN2C(=N)NC[C@H]2CC(C)C)C(=N)N1CCCC(C)C	–	1.8	58	2.3	–	EC50 (Melanocortin receptor 4 [5]): 6.7 µM
CCC[C@@H]1CN([C@H](CC2CCCCC2)CN2CCC[C@H]2CN2C(=N)NC[C@H]2C(C)C)C(=N)N1CCCC(C)C	40	1.04	51	–	–	Emax ([2]; filed as agonist): 51%
CCC[C@@H]1CN([C@H](CC2CCCCC2)CN2CCC[C@H]2CN2C(=N)NC[C@H]2C(C)C)C(=N)N1CC1CCC(C(C)(C)C)CC1 (stereo not given in full)	50	0.54	–	–	0.35	Emax ([2]; filed as agonist): 51%; Kb (Melanocortin receptor 4 [6]): 1.58 µM
CC(C)[C@@H]1CNC(=N)N1C[C@@H]1CCCN1C[C@@H](CC1CCCCC1)N1C[C@@H]([C@@H](C)O)N(CC2CCC(C(C)(C)C)CC2)C1=N (stereo not given in full)	41	0.15	–	0.3	0.22	Kb (Melanocortin receptor 4 [6]): 1.26 µM
CC(C)[C@@H]1CNC(=N)N1C[C@@H]1CCCN1C[C@@H](CC1CCCCC1)N1C[C@@H](C(C)C)N(CC2CCC(C(C)(C)C)CC2)C1=N (stereo not given in full)	–	0.51	–	0.29	4.3	Emax [1]: 28%
CC(C)C[C@@H]1CNC(=N)N1C[C@@H]1CCCN1C[C@@H](CC1CCCCC1)N1C[C@@H](C(C)C)N(CC23CC4CC(CC(C4)C2)C3)C1=N	50	0.5	70	0.57	–	–
CC(C)[C@@H]1CNC(=N)N1C[C@@H]1CCCN1C[C@@H](CC1CCCCC1)N1C[C@@H](C(C)C)N(CC23CC4CC(CC(C4)C2)C3)C1=N	40	0.58	–	0.3	3.7	–
CCC[C@@H]1CN([C@H](CC2CCCCC2)CN2CCC[C@H]2CN2C(=N)NC[C@H]2CC(C)C)C(=N)N1CC1CCC(C(C)(C)C)CC1 (stereo not given in full)	65	0.53	75	0.5	–	–
CCC[C@@H]1CN([C@H](CC2CCCCC2)CN2CCC[C@H]2CN2C(=N)NC[C@H]2CC(C)C)C(=N)N1CC12CC3CC(CC(C3)C1)C2	51	0.47	67	–	–	Emax ([2]; filed as agonist): 70%
CC(C)[C@@H]1CNC(=N)N1C[C@@H]1CCCN1C[C@@H](Cc1ccccc1)N1C[C@@H](C(C)C)N(CC2CCC(C(C)(C)C)CC2)C1=N (stereo not given in full)	–	0.6	68	29.1	–	–
CC(C)CCCN1C(=N)N([C@H](CC2CCCCC2)CN2CCC[C@H]2CN2C(=N)NC[C@H]2CC(C)C)C[C@H]1[C@@H](C)O	10	0.63	58	7.3	–	–
CC(C)CCCN1C(=N)N([C@H](CC2CCCCC2)CN2CCC[C@H]2CN2C(=N)NC[C@H]2C(C)C)C[C@H]1C(C)C	51	1.7	51	6.1	–	–
CC(C)CCCN1C(=N)N([C@H](CC2CCCCC2)CN2CCC[C@H]2CN2C(=N)NC[C@H]2C(C)C)C[C@H]1[C@@H](C)O	–	0.74	–	0.7	5.2	–
CSCC[C@H](NC(=O)[C@H](CO)NC(=O)[C@H](Cc1ccc(O)cc1)NC(=O)[C@@H](N)CO)C(=O)N[C@@H](CCC(=O)O)C(=O)N[C@@H](Cc1c[nH]cn1)C(=O)N[C@@H](Cc1ccccc1)C(=O)N[C@@H](CCCN=C(N)N)C(=O)N[C@@H](Cc1c[nH]c2ccccc12)C(=O)NCC(=O)N[C@@H](CCCCN)C(=O)N1CCC[C@H]1C(=O)N[C@H](C(=O)O)C(C)C	–	0.0007	–	–	–	EC50 (Melanocortin receptor 4 [5]): 0.0016 µM
CC(C)[C@@H]1CNC(=N)N1C[C@@H]1CCCN1C[C@@H](Cc1ccccc1)N1C[C@@H](C(C)C)N(CC23CC4CC(CC(C4)C2)C3)C1=N	54	0.66	–	47.8	4	–
CC(C)CCCN1C(=N)N([C@H](CC2CCCCC2)CN2CCC[C@H]2CN2C(=N)NC[C@H]2CC(C)C)C[C@H]1C(C)C	51	1.85	–	–	–	Emax ([2]; filed as agonist): 50%; Emax [3]: 33%
CC(C)[C@@H]1CNC(=N)N1C[C@@H]1CCCN1C[C@@H](CC1CCCCC1)N1C[C@@H]([C@@H](C)O)N(CC23CC4CC(CC(C4)C2)C3)C1=N	49	0.6	–	0.2	0.37	Kb (Melanocortin receptor 4 [6]): 1.58 µM
